# A selection: hits, their analogues and other compounds. The true share with any hit is near 1.9%.
# STEP block = blocks human striatal-enriched tyrosine phosphatase; inhibition, % at 20 µM; P54829; recombinant STEP, OMFP fluorogenic substrate, fluorescence; actives 0.25% (n = 360,000);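 active means inhibition at 20 µM, scaled per plate between control wells, above about 37%, limit read from the data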;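 further: 0% = DMSO with enzyme and substrate and 100% = substrate only without enzyme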
#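 Test system: STEP tyrosine phosphatase / Reagent: OMFP at 25 µM / Doses: 20 µM, 1% DMSO / Read-out: percent inhibition scaled to no-enzyme and uninhibited-enzyme controls, plate-pattern corrected / Detection: FITC-channel fluorescence of OMFP product / Medium: Bis-Tris buffer pH 6.0, 2.5 mM DTT, 0.005% Tween 20 / Schedule: 20 min at room temperature, dark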
# LMPTP inh = LMPTP (human) inhibition; P24666; recombinant LMPTP-A, OMFP fluorogenic substrate, fluorescence intensity; inhibition, % at 20 µM; actives 0.22% (n = 360,000); AID 651560;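 active means compounds that cut the enzyme signal by at least half of the control window in the single-dose screen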;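 further: plate controls were DMSO wells with enzyme plus substrate for no effect and substrate without enzyme for full effect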
# Target sequence (P24666 whole entry, looked up): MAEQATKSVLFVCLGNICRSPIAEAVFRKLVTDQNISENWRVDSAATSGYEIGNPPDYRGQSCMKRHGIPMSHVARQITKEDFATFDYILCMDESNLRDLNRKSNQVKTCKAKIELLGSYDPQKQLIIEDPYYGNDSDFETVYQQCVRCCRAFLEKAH
#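 Assay system: LMPTP-A, protein tyrosine phosphatase of low molecular weight / Medium: pH 6.0 Bis-Tris buffer with DTT and Triton X-100 / Schedule: 50 min enzyme reaction at room temperature, protected from light / Measured by: endpoint fluorescence intensity from OMFP dephosphorylation / Read-out basis: % inhibition relative to no-enzyme and uninhibited control wells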
# SUMO1 PPI mod = alters human SUMO1 binding to SIM partners. P63165. SUMO1 binding to a labelled peptide, TR-FRET, 1 h. inhibition, % at 20 µM. actives 0.33% (n = 360,000); in the data active means inhibition above about 37%
# Target sequence (P63165 whole entry, looked up): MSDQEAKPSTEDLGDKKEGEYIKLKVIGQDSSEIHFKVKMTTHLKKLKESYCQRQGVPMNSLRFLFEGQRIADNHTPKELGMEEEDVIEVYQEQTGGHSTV
# FAS-TE inh = FAS thioesterase (human) inhibition. P49327. actives 0.67% (n = 360,000). recombinant FAS-TE, OMFH fluorogenic substrate, fluorescence endpoint. inhibition, % at 15 µM. AID 602261;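 active means compounds whose normalised, plate-corrected inhibition of enzyme fluorescence in the single-dose primary screen is 50% or more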;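 further: 0% = DMSO with enzyme and 100% = substrate without enzyme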
# Scp1 inh = blocks human Scp-1 phosphatase activity | Q9GZU7 | Recombinant Scp1, phosphopeptide, malachite green phosphate absorbance | inhibition, % at 20 µM | actives 0.88% (n = 340,000) | AID 493091;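 active means inhibition above about 50% at 20 µM, limit read from the data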;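 further: plate controls were DMSO wells with enzyme for no effect and wells lacking enzyme for full effect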
# Target sequence (Q9GZU7 76-261 limits assumed): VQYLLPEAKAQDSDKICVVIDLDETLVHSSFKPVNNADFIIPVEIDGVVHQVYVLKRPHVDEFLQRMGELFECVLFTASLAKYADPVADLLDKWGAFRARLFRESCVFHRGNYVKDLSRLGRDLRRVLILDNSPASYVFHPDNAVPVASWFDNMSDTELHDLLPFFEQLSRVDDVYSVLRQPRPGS
#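 System: SCP-1 catalytic domain; Reagent: Phospho 17-mer peptide substrate; Doses: one concentration, 20 µM, with 1.0% DMSO; Incubation: 45 min room-temperature reaction, 5 min colour, 30 min stabiliser; Signal: Phosphate-binding colour reagent, absorbance read at 630 nm.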
# Scp-1 conf = Scp-1 (human) inhibition, single-dose confirmed. shares compounds with Scp1 inh. recombinant SCP-1 catalytic domain, phosphate release, malachite green absorbance. inhibition, % at 20 µM. actives 61% (n = 2,500). AID 540281;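 further: plate controls were DMSO with enzyme for no effect and buffer wells lacking enzyme for full effect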
# MG interference = counter-screen for Scp-1 inhibitors: colorimetric interference | AID 540313 | Colorimetric interference counterscreen, malachite green absorbance 630 nm | apparent inhibition (interference), % at 20 µM | shares compounds with Scp1 inh | 2,500 tested, under 10 active;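 further: compounds added after enzyme reaction finished so only phosphate colour detection is probed; plate controls were DMSO wells with completed Scp-1 reaction for no effect and substrate wells lacking enzyme for full effect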
# Scp1 DSF = validation of human Scp-1 inhibitors by thermal shift binding. actives 25% (n = 1,500). Recombinant SCP1, Sypro Orange thermal shift Tm. AID 540329. shares compounds with Scp1 inh. thermal shift relative to vanadate control, % at 40 µM;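 active means substances whose mean melting-temperature shift, as a percentage of the reference inhibitor's shift, reaches about 5.3%, limit read from the data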;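 further: 0% = Tm of DMSO wells and 100% = Tm with sodium orthovanadate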
# STEP conf = confirmation of human STEP phosphatase inhibitors | actives 32% (n = 520) | AID 623866 | inhibition, % at 20 µM | recombinant STEP, OMFP fluorogenic substrate, fluorescence | shares compounds with STEP block; call rule not given here;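 further: 0% = enzyme with substrate plus DMSO and 100% = substrate without enzyme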
# FAS-TE inh conf = confirmation of human fatty acid synthase thioesterase inhibitors | shares compounds with FAS-TE inh | inhibition, % at 15 µM | actives 45% (n = 2,300) | recombinant FAS-TE, OMFH fluorogenic substrate, fluorescence;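 active means compounds inhibiting the enzyme by at least 50% at 15 µM in any one of the replicates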;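 further: 0% = enzyme with DMSO only and 100% = wells lacking enzyme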
# Starred values were filed as active, the others as inactive; . = not tested or not shown; ! = a repeat was not active.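 How the source made its calls, unless noted: active means inhibition of at least 30% at 20 µM; inactive means the rest.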
SMILES,STEP block,LMPTP inh,SUMO1 PPI mod,FAS-TE inh,Scp1 inh,Scp-1 conf,MG interference,Scp1 DSF,others
CCC(c1nnnn1-c1ccc2c(c1)OCCO2)N1CCC2(CC1)C(=O)NCN2c1ccccc1 (stereo not drawn),4,5,12,5,.,.,.,.,
C=CC[N+]1(C)CC[C@]23c4c5ccc(O)c4O[C@H]2C(=O)CC[C@@]3(O)[C@H]1C5 (stereo partly drawn),-4,-1,1,-2,98*,93*,-8,-24,
COc1ccc(-n2nnnc2C(CCSC)N2CCC3(CC2)C(=O)NCN3c2ccccc2)cc1 (stereo not drawn),2,0,4,11,.,.,.,.,
O=C(c1cc2c(s1)CCCCCC2)N1CCC2(CC1)OCCO2,-1,0,4,5,-3,.,.,.,
CSCCC(c1nnnn1-c1c(C)cccc1C)N1CCC2(CC1)C(=O)NCN2c1ccccc1 (stereo not drawn),3,3,9,25,.,.,.,.,
C1CN(P2(N3CC3)=NP(N3CC3)(N3CC3)=NP(N3CC3)(N3CC3)=N2)CCO1 (stereo not drawn),3,-6,4,-8,.,.,.,.,
CC[N+](C)(CC)CCCOC(=O)C(O)(c1ccccc1)C1CCCCC1 (stereo not drawn),-2,-2,3,-6,102*,79*,-19,-5,
O=C(C1CC(c2ccc(Cl)c(Cl)c2)=NO1)N1CCC2(CC1)OCCO2 (stereo not drawn),1,0,-4,57*,-4,.,.,.,FAS-TE inh conf=66*
NC(=O)c1ccc(N=Cc2c(O)n(Cc3ccco3)c(=O)[nH]c2=O)cc1,32,34,99*,-3,87*,67*,-11,-10,
COc1ccc(NC(=O)c2cn(CCC#N)nc2-c2ccc(OC)c(OC)c2)cc1,0,-1,-1,-2,-7,.,.,.,
C[N+]1(C)CCc2cc3c(cc2[C@H]1[C@@H]1OC(=O)c2c1ccc1c2OCO1)OCO3,2,-1,3,-3,99*!,82*,-15,-24,
CCN(CC)c1ccc(N=Cc2c(O)n(Cc3ccco3)c(=O)[nH]c2=O)cc1,-8,-2,-4,-42,-11,.,.,.,
CCN(CCCl)c1cc(CN(C)C)cc(NC(=O)c2ccc(C(=O)Nc3cc(CN(C)C)cc(N(CC)CCCl)c3)cc2)c1,5,-3,-98,51*,-10,.,.,.,FAS-TE inh conf=45
O=C(C1CC(c2ccc(F)cc2)=NO1)N1CCC2(CC1)OCCO2 (stereo not drawn),-2,-1,1,-11,-2,.,.,.,
O=P1(NCCCl)OCCC(OO)N1CCCl (stereo not drawn),.,-9,-52,-5,.,.,.,.,
CCN(CC)CCOC(=O)C(O)(c1ccccc1)c1ccccc1,0,-2,8,3,-14,.,.,.,
Cc1ccc(CS(=O)(=O)Cc2ccc(C(=O)N3CCC4(CC3)OCCO4)o2)cc1,2,-1,5,-7,0,.,.,.,
CN(C)c1ccc(CCN2CCOCC2)cc1,-1,0,3,-11,-3,.,.,.,
CC(C)(C)C(=O)N1Cc2cc(N3CCCCC3)ccc2-n2nncc2C1,-2,-1,4,-10,.,.,.,.,
CC/C(CC(c1ccccc1)c1c(O)c2ccccc2oc1=O)=N\NC(N)=S (stereo not drawn),3,0,-1,-10,56*,46*,1,2,
CN(C)c1ccc2c(c1)N=C(c1ccco1)OP2(=S)N1CCOCC1 (stereo not drawn),36*,5,1,5,8,.,.,.,STEP conf=12
Cc1ccc(S(=O)(=O)Cc2ccc(C(=O)N3CCC4(CC3)OCCO4)o2)cc1,4,-1,0,-7,57*,52*,-8,1,
Cn1cccc1/C=C1\C(=O)NC(=O)N(Cc2ccco2)C1=O,56*,41,15,-7,80*,45*,-23,8.1*,
CN(Cc1cccc(-c2ccncc2)c1)C(=O)Oc1ccccc1Cc1ccccc1,.,5,15,22,.,.,.,.,
Cc1cccc(C)c1-n1nnnc1C(c1cccc2ccccc12)N1CCC2(CC1)C(=O)NCN2c1ccccc1 (stereo not drawn),5,3,3,-2,.,.,.,.,
SMILES,STEP block,LMPTP inh,SUMO1 PPI mod,FAS-TE inh,Scp1 inh,Scp-1 conf,MG interference,Scp1 DSF,others
COc1ccc(-n2nnnc2C(c2cccs2)N2CCC3(CC2)C(=O)NCN3c2ccccc2)cc1 (stereo not drawn),0,2,-1,26,.,.,.,.,
O=C1NC(=S)NC(=O)C1=Cc1ccc(OCC(=O)N2CCCC2)cc1,1,0,11,-8,51*,51*,-10,-13,
CC(C)N1C(=O)CC2(CC[N+](C)(CCOC(=O)C(O)(c3ccccc3)c3ccccc3)CC2)C1=O (stereo not drawn),-2,-1,1,-6,70*,102*,-5,-19,
CCOc1ccc(N=C2SCCCN2C)cc1,1,-1,-1,-4,103*,86*,-13,-14,
COc1ccc(C(CC(C)=O)c2c(O)c3ccccc3oc2=O)cc1OC (stereo not drawn),0,-1,8,-9,.,.,.,.,
O=C1CC[C@@]2(O)[C@H]3Cc4ccc(O)c5c4[C@@]2(CCN3CC2CC2)[C@H]1O5,-3,-1,-3,-2,-6,.,.,.,
CCc1sc(C(=O)N2CCC3(CC2)OCCO3)cc1Br,0,-1,-2,-1,54*,-7,-5,.,
CCOC(C(=O)OCCC[N+](C)(CC)CC)(c1ccccc1)c1ccccc1,-1,-3,-6,-10,3,.,.,.,
COc1cc2c(cc1OC)C(C1c3cc4c(cc3CCN1C)OCO4)OC2=O (stereo not drawn),2,2,5,-3,-5,.,.,.,
COc1ccc(-c2nn(CCC#N)cc2C(=O)Nc2ccc(C(C)=O)cc2)cc1[N+](=O)[O-],-2,-1,-18,85*,-13,.,.,.,FAS-TE inh conf=91*
COc1ccc(Cc2c(O)[nH]c(=S)[nH]c2=O)cc1,-5,-1,4,-3,53*,-3,0,.,
C=CCn1c(O)c(/C=N/N2CCCCC2c2cccnc2)c(=O)[nH]c1=S (stereo not drawn),42*,-2,-2,-18,-6,.,.,.,STEP conf=-1

# Bioassay records as filed in PubChem.
